Assay results: ChEMBL document CHEMBL2380254, “Optimization of tocotrienols as antiproliferative and antimigratory leads” (Eur J Med Chem, 2013)
pIC50: −log10 of the molar value.

Legend:
MDA-MB-231 [1] = test: Growth inhibition of human MDA-MB-231 cells after 48 hrs by sulforhodamine B assay; format: functional; details: MDA-MB-231, 48 h
Summary of the method: (§1)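 NCI-60 panel cells grown in RPMI 1640 with 5% FBS and 2 mM L-glutamine, seeded at 5000–40,000 cells/well and preincubated 24 h. Five 10-fold dilutions (0.001–100 µM) from DMSO stocks were added for 48 h at 37 °C. Adherent cells were fixed with cold TCA (10% final) for 60 min at 4 °C, stained with 0.4% SRB, and read at 515 nm. GI50 was set where 100×(T−T0)/(C−T0)=50.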

MDA-MB-231 [2] = test: Antiproliferative activity against human MDA-MB-231 cells by MTT assay; format: functional, cell-based
Summary of the method: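 Cells plated at 8 × 10^3/well (MDA-MB-231) or 10^4/well (MCF7) in 96-well plates. Compounds fed in media with 5% FBS (MDA-MB-231) or 1% FBS (MCF7). MTT read-out of viable cells.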

SF-268 = test: Growth inhibition of human SF268 cells assessed as cell growth at 10 uM after 48 hrs by sulforhodamine B assay; format: functional; details: SF-268, 48 h, read-out: Activity
Summary of the method: (§2)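 Single-dose NCI-60 screen: adherent cells in RPMI 1640 with 5% FBS were exposed to 10 µM for 48 h at 37 °C after a 24 h preincubation. They were fixed in situ with cold TCA (10% final), stained with 0.4% SRB in 1% acetic acid, solubilized in 10 mM Tris base, and read at 515 nm. Percent growth was taken relative to time-zero and control plates.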

MDA-MB-435 [3] = test: Growth inhibition of human MDA-MB-435 cells after 48 hrs by sulforhodamine B assay; format: functional; details: MDA-MB-435, 48 h; summary of the method: as §1
SN12C = test: Growth inhibition of human SN12C cells assessed as cell growth at 10 uM after 48 hrs by sulforhodamine B assay; format: functional; details: read-out: Activity
Summary of the method: (§3)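 Single-dose NCI-60 test at 10 µM. Cells were grown in RPMI 1640 with 5% FBS and 2 mM L-glutamine, preincubated 24 h, with T0 plates TCA-fixed. Exposure was 48 h at 37 °C, 5% CO2. Cells were fixed with cold TCA (final 10%, 4 °C, 60 min), stained with SRB and read at 515 nm. Percent growth was taken relative to T0 and untreated control; negative values denote cell kill.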

MDA-MB-435 [4] = test: Growth inhibition of human MDA-MB-435 cells assessed as cell growth at 10 uM after 48 hrs by sulforhodamine B assay; format: functional; details: MDA-MB-435, 48 h, read-out: Activity; summary of the method: as §2
NCI-H23 = test: Growth inhibition of human NCI-H23 cells assessed as cell growth at 10 uM after 48 hrs by sulforhodamine B assay; format: functional; details: NCI-H23, 48 h, read-out: Activity; summary of the method: as §2
HOP-92 = test: Growth inhibition of human HOP92 cells assessed as cell growth at 10 uM after 48 hrs by sulforhodamine B assay; format: functional; details: HOP-92, 48 h, read-out: Activity
Summary of the method: (§4)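 NCI-60 single-dose screen at 10 µM: cells in RPMI 1640 with 5% FBS, preincubated 24 h, then exposed 48 h at 37 °C. TCA fixation (16% final for suspension cells), SRB staining, absorbance 515 nm. Percent growth relative to time-zero and untreated control plates; negative values indicate cell kill.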

M14 [5] = test: Growth inhibition of human M14 cells after 48 hrs by sulforhodamine B assay; format: functional; details: M14, 48 h
Summary of the method: (§5)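 NCI-60 screen: cells in RPMI 1640 with 5% FBS and 2 mM glutamine, 5000–40,000 cells/well, preincubated 24 h. Five concentrations (10-fold dilutions; 100 to 0.001 µM) applied for 48 h at 37 °C. TCA fixation, SRB stain, absorbance at 515 nm. Time-zero plates included; GI50 where 100×(T−T0)/(C−T0)=50.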

UO-31 [6] = test: Growth inhibition of human UO31 cells assessed as cell growth at 10 uM after 48 hrs by sulforhodamine B assay; format: functional; details: UO-31, 48 h, read-out: Activity; summary of the method: as §3
OVCAR-8 = test: Growth inhibition of human OVCAR8 cells assessed as cell growth at 10 uM after 48 hrs by sulforhodamine B assay; format: functional; details: OVCAR-8, 48 h, read-out: Activity; summary of the method: as §2
UO-31 [7] = test: Growth inhibition of human UO31 cells after 48 hrs by sulforhodamine B assay; format: functional; details: UO-31, 48 h
Summary of the method: (§6)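 NCI-60 five-dose screen. Cells were grown in RPMI 1640 with 5% FBS and 2 mM L-glutamine, plated at 5000–40,000 cells/well and incubated 24 h before dosing, with T0 plates TCA-fixed. DMSO stocks were diluted to doses of […] and exposed 48 h at 37 °C, 5% CO2. Cells were fixed with cold TCA (final 10%, 60 min, 4 °C), stained with 0.4% SRB in 1% acetic acid for 10 min, solubilized in 10 mM trizma base and read at 515 nm. GI50 is where 100×(T−T0)/(C−T0)=50.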

SW-620 = test: Growth inhibition of human SW620 cells assessed as cell growth at 10 uM after 48 hrs by sulforhodamine B assay; format: functional; details: SW-620, 48 h, read-out: Activity; summary of the method: as §3
HT-29 = test: Growth inhibition of human HT-29 cells assessed as cell growth at 10 uM after 48 hrs by sulforhodamine B assay; format: functional; details: HT-29, 48 h, read-out: Activity; summary of the method: as §4
BT-549 = test: Growth inhibition of human BT549 cells assessed as cell growth at 10 uM after 48 hrs by sulforhodamine B assay; format: functional; details: BT-549, 48 h, read-out: Activity; summary of the method: as §4
NCI-H522 = test: Growth inhibition of human NCI-H522 cells after 48 hrs by sulforhodamine B assay; format: functional; details: NCI-H522, 48 h; summary of the method: as §1
MDA-MB-468 = test: Growth inhibition of human MDA-MB-468 cells after 48 hrs by sulforhodamine B assay; format: functional; details: MDA-MB-468, 48 h; summary of the method: as §1
COLO 205 = test: Growth inhibition of human COLO205 cells assessed as cell growth at 10 uM after 48 hrs by sulforhodamine B assay; format: functional; details: COLO 205, 48 h, read-out: Activity; summary of the method: as §4
M14 [8] = test: Growth inhibition of human M14 cells assessed as cell growth at 10 uM after 48 hrs by sulforhodamine B assay; format: functional; details: M14, 48 h, read-out: Activity; summary of the method: as §4
[9] = Growth inhibition of human EKVX cells after 48 hrs by sulforhodamine B assay; format: functional; summary of the method: as §5
[10] = Growth inhibition of human HCC2998 cells after 48 hrs by sulforhodamine B assay; format: functional; details: HCC 2998, 48 h; summary of the method: as §5
[11] = Growth inhibition of human Hs 578T cells after 48 hrs by sulforhodamine B assay; format: functional; summary of the method: as §5
HOP-62 = test: Growth inhibition of human HOP62 cells after 48 hrs by sulforhodamine B assay; format: functional; details: HOP-62, 48 h; summary of the method: as §5
CAKI-1 = test: Growth inhibition of human CAKI-1 cells after 48 hrs by sulforhodamine B assay; format: functional; details: CAKI-1, 48 h; summary of the method: as §5
A549 = test: Growth inhibition of human A549/ATCC cells assessed as cell growth at 10 uM after 48 hrs by sulforhodamine B assay; format: functional; details: A549, 48 h, read-out: Activity; summary of the method: as §4
TK-10 = test: Growth inhibition of human TK10 cells after 48 hrs by sulforhodamine B assay; format: functional; details: TK-10, 48 h; summary of the method: as §6

CC(C)=CCC/C(C)=C/CC/C(C)=C/CC[C@]1(C)CCc2c3c(cc(C)c2O1)OCN(CCCCCO)C3
GI50 (MDA-MB-231 [1]): 5.87 µM
pIC50 (MDA-MB-231 [2]): 5.05
growth at 10 µM (SF-268): 48.5%
GI50 (MDA-MB-435 [3]): 5.8 µM
growth at 10 µM (SN12C): 67.4%
growth at 10 µM (MDA-MB-435 [4]): 44.7%
growth at 10 µM (NCI-H23): 92.9%
growth at 10 µM (HOP-92): 62.3%
GI50 (M14 [5]): 6.63 µM
growth at 10 µM (UO-31 [6]): 50.4%
growth at 10 µM (OVCAR-8): -18.9%
GI50 (UO-31 [7]): 4.64 µM
growth at 10 µM (SW-620): -83.7%
growth at 10 µM (HT-29): -34.9%
growth at 10 µM (BT-549): 110%
GI50 (NCI-H522): 7.08 µM
GI50 (MDA-MB-468): 4.14 µM
growth at 10 µM (COLO 205): 3.96%
growth at 10 µM (M14 [8]): 57.9%
GI50 [9]: 6.08 µM
GI50 [10]: 2.53 µM
GI50 [11]: 7.26 µM
GI50 (HOP-62): 5.9 µM
GI50 (CAKI-1): 5.33 µM
growth at 10 µM (A549): 36.1%
GI50 (TK-10): 5.98 µM

CC(C)=CCC/C(C)=C/CC/C(C)=C/CC[C@]1(C)CCc2c3c(cc(C)c2O1)OCN(CCCO)C3
GI50 (MDA-MB-231 [1]): 1.63 µM
pIC50 (MDA-MB-231 [2]): < 5.00
growth at 10 µM (SF-268): -78.5%
GI50 (MDA-MB-435 [3]): 1.65 µM
growth at 10 µM (SN12C): 11.7%
growth at 10 µM (MDA-MB-435 [4]): -24%
growth at 10 µM (NCI-H23): 51.9%
growth at 10 µM (HOP-92): 63.1%
GI50 (M14 [5]): 1.92 µM
growth at 10 µM (UO-31 [6]): 59.4%
growth at 10 µM (OVCAR-8): -77.7%
GI50 (UO-31 [7]): 1.47 µM
growth at 10 µM (SW-620): -92.1%
growth at 10 µM (HT-29): -76.7%
growth at 10 µM (BT-549): 92%
GI50 (NCI-H522): 1.79 µM
GI50 (MDA-MB-468): 1.56 µM
growth at 10 µM (COLO 205): -92.5%
growth at 10 µM (M14 [8]): 15.1%
GI50 [9]: 5.11 µM
GI50 [10]: 1.74 µM
GI50 [11]: 2.03 µM
GI50 (HOP-62): 1.78 µM
GI50 (CAKI-1): 2.33 µM
growth at 10 µM (A549): -35.9%
GI50 (TK-10): 2.06 µM
